STAT1 act = activators of IFN-gamma induced STAT1 signaling | 200,000 tested, 2.6% active | AID 932 | activation (% of control), % at 5.5 µM | NIH 3T3 STAT1-luciferase reporter, luminescence; 100% = IFN-gamma alone, no compound;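 active means activation above the screen-wide mean activation plus 3 SD, cut at about 130% in these data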;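 further: raw ratio to IFN-gamma control signal so 100% means no change and 0% no light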
NF-kB expr up = compounds increasing NF-kB expression in human neuronal cells; NF-kB reporter expression; hits give high values; fold change at 12.5 µM; 190,000 tested, 1.6% active; AID 1239; in the data active means fold change above about 3.3
APP 5'UTR act = APP 5'UTR luciferase reporter activation. SH-SY5Y APP 5'UTR luciferase reporter, luminescence; zero percent = DMSO vehicle wells. activation, % at 2 µM. 190,000 tested, 1% active. AID 1276;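 active means activation above a set limit, based on mean plus 3 SD of controls, cut at about 140% in these data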
FLuc inh counter = counter-screen for luciferase assay inhibitors: firefly luciferase inhibition | P08659 | ATPLite firefly luciferase biochemical luminescence, 10 min | inhibition, % at 10 µM | 200,000 tested, 1.5% active | AID 1006;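 active means inhibition above about 50% when tested at 10 µM, limit read from the data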
FLuc stim CS = firefly luciferase counter-screen for stimulation assays | ATPlite luciferase biochemical, luminescence, 10 min; 0 = ATP-free wells, 1 = DMSO control | activation factor at 10 µM | 200,000 tested, under 10 active | AID 1027;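 active means luciferase activation factor, scaled between plate controls, of at least 2 with compound at 10 µM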
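Assay system: Luciferase/luciferin reagent mix; Medium: PBS as buffer for the ATP substrate; Dosing: test compounds dosed from 2 mM stocks in 100% DMSO; Times: 10 min, room temperature; Signal: luminescence from luciferase reaction; Read-out: luciferase activation; Controls: No-ATP low control, compound-free enzyme-plus-ATP high control.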
Rad51 HR inh = Rad51 (human) homologous recombination inhibition | 200,000 tested, 0.085% active | Q06609 | hRad51 DNA strand exchange, fluorescence dequenching | inhibition, % at 10 µM;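 active means inhibition above 40% at the single screening dose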;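 further: 0% = DMSO control wells and 100% = blanks with heterologous ssDNA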
Target sequence (Q06609 whole entry, looked up): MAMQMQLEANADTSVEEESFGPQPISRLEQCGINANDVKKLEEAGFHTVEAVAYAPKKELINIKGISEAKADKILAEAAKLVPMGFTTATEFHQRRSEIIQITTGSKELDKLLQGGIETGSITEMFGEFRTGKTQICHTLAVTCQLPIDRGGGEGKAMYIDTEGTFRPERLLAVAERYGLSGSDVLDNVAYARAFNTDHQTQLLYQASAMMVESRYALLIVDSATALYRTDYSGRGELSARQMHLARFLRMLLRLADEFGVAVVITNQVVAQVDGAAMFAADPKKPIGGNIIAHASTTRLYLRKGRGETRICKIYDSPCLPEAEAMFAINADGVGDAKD
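Test system – preformed human Rad51 ssDNA filaments · Reagent – Donor/quencher-labelled 47-bp dsDNA substrate · Incubation – 37 °C 15-min filament assembly, 30-min compound preincubation, 15-min exchange · Signal – FRET fluorescence dequenching, excitation 485 nm, emission 520 nm · Read-out – percent inhibition from fluorescence, normalised to plate control and blank means · Benchmarks – plate control and blank wells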
Active calls of the source: *; nt = no result given. Sampled rows, rich in hits. Any-hit rate of the full collection: about 3.9%.

SMILES	STAT1 act	NF-kB expr up	APP 5'UTR act	FLuc inh counter	FLuc stim CS	Rad51 HR inh
Cc1cc(S(N)(=O)=O)ccc1N=Cc1c(O)n(-c2ccccc2)c(=O)[nH]c1=O	97.8	1.3	19.7	-2.0	1	6.5
O=c1[nH]c(=S)[nH]c(O)c1N=Nc1ccc2c(c1)OCCO2	nt	nt	nt	nt	nt	-7.5
Cc1cc(C(=O)N=Nc2c(O)n(C)c3ccccc23)c(C)o1	129.0*	2.25	76.0	24.1	0.8	nt
CN1CCN(C(=O)COc2ccc(-c3nc4ccccc4s3)cc2)CC1	55.4	4.34*	135.3*	96.4*	0	3.2
CC[N+](C)(CC)CCCCOc1ccc2c(c1)C(=O)c1cc(OCCCC[N+](C)(CC)CC)ccc1-2	nt	nt	nt	nt	nt	41.5*
COc1ccc(-c2cc(=NCCCCCC(=O)O)c3cc(C)ccc3o2)cc1	111.4	1.92	13.0	-5.5	1.1	20.3
Cc1cc(C=C2C(=O)NC(=O)NC2=O)c(C)n1-c1ccc2c(c1)OCO2	103.8	1.86	24.7	56.5*	0.4	-25.1
Cc1ccc(-n2c(O)c(C=Nc3ccccc3N)c(=O)[nH]c2=O)cc1C	136.6*	2.68	135.2*	-0.5	1	-3.1
Cc1cccc(N/N=C(\C(N)=O)C2=NC(C)(C)Cc3ccccc32)c1	96.5	1.27	-10.5	-5.0	1.1	7.0
Nc1ccccc1C(=O)OCCOc1ccccc1	109.4	6.74*	181.8*	14.9	0.9	7.6
O=C1/C(=C/c2ccncc2)N2CCC1CC2	90.2	1.12	32.0	-0.8	1	-4.7
Cc1cc(/C=C2\C(=O)NC(=O)N(C)C2=O)c(C)n1-c1ccc2c(c1)OCO2	111.8	1.16	3.6	60.6*	0.4	-9.7
COc1ccc(N=Nc2c(O)[nH]c(=S)[nH]c2=O)cc1	127.3	2.12	58.4	59.0*	0.4	-5.6
O=C(c1ccc(Br)cc1)C12CN3CN(CN(C3)C1)C2	103.3	14.1*	24.2	-3.0	1	4.9
COc1ccc(C(=O)C23CN4CN(CN(C4)C2)C3)cc1	97.9	1.04	11.3	-5.8	1.1	5.4
CC1=CC(C)C(COC(N)=O)(COC(N)=O)C(C)C1 (stereo unspecified)	93.2	1.18	-8.2	-5.7	1.1	47.9*
CNC(=O)Oc1ccc2c(c1)C(=O)c1ccccc1CO2	85.7	1	3.5	40.2	0.6	-1.0
CC(C)(C)n1cc(C(=O)c2ccc3ccccc3c2O)cn1	71.8	1.5	211.7*	68.8*	0.3	4.4
Cc1cccc(-n2c(-c3ccccc3)nc3ccccc3c2=O)n1	100.5	1.01	-3.3	-4.2	1	0.2
Cc1cc(/C=C2/C(=O)NC(=O)N(C)C2=O)c(C)n1-c1ccccc1	99.0	1.1	30.1	62.5*	0.4	3.9
O=c1[nH]c(N2CCN(Cc3ccc4c(c3)OCO4)CC2)nc2c1CCC2	97.3	1.26	-1.6	-1.7	1	83.8*
O=c1[nH]c(=S)[nH]c(O)c1N=Nc1ccc2c(c1)OCO2	129.6*	1.23	40.2	53.4*	0.5	-7.0
O=c1[nH]c(O)c(N=Nc2ccc3c(c2)OCCO3)c(=O)[nH]1	61.3	1.06	34.2	69.1*	0.3	-8.4
COc1ccc(C(C)=O)cc1CC(C(=O)c1ccc(F)cc1)N(C)C (stereo unspecified)	97.4	1.01	4.8	-2.4	1	-7.5
CC(/C=N/NC(=O)c1n[nH]c2c1CCC2)=C\c1ccccc1	121.8	6.88*	-94.3	52.7*	0.5	3.2
SMILES	STAT1 act	NF-kB expr up	APP 5'UTR act	FLuc inh counter	FLuc stim CS	Rad51 HR inh
CC/C(=N\N1CCCCCC1)c1c(O)n(-c2ccccc2C)c(=O)[nH]c1=O	99.9	0.56	7.1	-7.2	1.1	0.7
CC[C@@H]1C=CC=CC[C@H](C)[C@@H](O)[C@@H](C)C(=O)[C@H](C)[C@@H](O)[C@H](C)C(=O)[C@H](C)[C@@H](O)[C@H](C)C=CC(=O)O[C@H]2[C@@H](C)[C@@H](CC1)O[C@@]1(CC[C@@H](C)[C@@H](C[C@H](C)O)O1)[C@@H]2C	nt	nt	nt	nt	nt	-3.3
COc1ccc(-n2c(O)c(C(C)=NCCc3c[nH]c4ccccc34)c(=O)[nH]c2=O)cc1	nt	nt	nt	nt	nt	9.7
CCCCCCOc1ccc(CN2CCN(C)CC2)cc1	109.6	1.05	143.9*	12.1	0.9	-5.3
COc1ccc(-c2cc(=Nc3cccc(C(=O)O)c3)c3cc(C)ccc3o2)cc1	136.0*	2.25	138.6*	40.1	0.6	-4.1
CCCCCOc1ccc(C)cc1CN(CCCl)CCCl	nt	nt	nt	nt	nt	-21.9
CN1CC(C(=O)c2ccccc2)C(C(=O)c2ccccc2)C1 (stereo unspecified)	124.8	4.33*	81.6	-6.6	1.1	5.7
CN(C)C(=O)Oc1ccc(OCc2nc3ccccc3[nH]2)cc1	103.4	1.7	88.4	80.0*	0.2	-6.1
C=Cn1ccnc1P(=S)(c1ccc(Cl)cc1)c1nccn1C=C	99.2	1.02	3.3	-4.5	1	-46.9
O=C1CCCN1c1ccc(S(=O)(=O)O)cc1 (tested in a mixture with another compound)	102.0	1.27	-3.6	-5.7	1.1	nt
CCn1c(=O)n(CC)c2cc([N+](=O)[O-])c(N3CCNCC3)cc21	89.0	1.11	13.1	-1.8	1	6.4
O=c1[nH]c(=S)[nH]c(O)c1N=Nc1ccc(OC(F)F)cc1	147.2*	1.16	94.8	56.8*	0.4	-3.3
Cc1c(N=Nc2c(O)n(Cc3ccccc3)c(=O)[nH]c2=O)c(=O)n(-c2ccccc2)n1C	101.0	0.66	-29.2	-6.3	1.1	-2.5
CC(C)NS(=O)(=O)c1ccc(OCC(=O)N2CCN(C)CC2)cc1	99.0	1.16	-4.2	3.8	1	-2.5
Cc1cc(C=C2C(=O)NC(=S)NC2=O)c(C)n1-c1ccc2c(c1)OCO2	105.0	1.31	-8.6	38.9	0.6	-13.9
O=c1c2ccccc2nc(CSc2ncnc3nc[nH]c23)n1-c1ccccc1	103.5	3.88*	6.5	-6.3	1.1	-0.5
Fc1ccccc1N1CCN(Cc2ccc3c(c2)OCO3)CC1	101.7	0.96	4.9	-6.8	1.1	-1.7
COc1ccc2c(c1)NP(=S)(Oc1ccccc1)N2 (stereo unspecified)	nt	nt	nt	nt	nt	-15.9
COc1ccc(CCn2c(O)c(C=NCc3ccc4c(c3)OCO4)c(=O)[nH]c2=O)cc1OC	143.3*	1	14.5	-7.4	1.1	1.6
CNC(=O)Oc1ccc(-c2cn3cc(Cl)ccc3n2)cc1	90.1	13.5*	130.9	93.2*	0.1	-6.0
Cc1cc(/C=C2\C(=O)NC(=O)N(c3ccc(F)cc3)C2=O)c(C)n1-c1cccc(C(=O)O)c1	102.2	1.45	11.4	-5.9	1.1	7.4
c1ccc(CC(NCc2ccco2)c2ccccc2)cc1 (stereo unspecified)	104.2	1.09	6.1	2.0	1	-2.3
CNC(=O)Oc1cccc(-c2cn3cc(OC(=O)NC)ccc3n2)c1	107.9	3.24	14.6	73.2*	0.3	nt
